Reference: article PMC6110378 (The Pediatric Infectious Disease Journal, 2018)
Converted amounts (≈) assume the structure as drawn. Starred links: 1 amine or outer side, 2 acyl side, 3 side chain; linkers in the order of their positions; H or OH if unused. Positions of bridges follow the written chain, without caps; N, C: chain ends. Non-standard residues stand in square brackets, D forms with d. Residues, ends and D or L forms follow the SMILES beside them. *: point of attachment. hTyr(3S-OH,4S-OH,3'-OSO3H) = N[C@H](C(=O)O)[C@H](O)[C@@H](O)c1ccc(O)c(OS(=O)(=O)O)c1; Orn(4R-OH,5R-OH) = O=C([C@H](C[C@@H](O)[C@@H](O)N[*:3])N[*:1])[*:2]; Pro(3S-OH,4S-Me) = C[C@H]1CN[C@H](C(=O)O)[C@H]1O; X1 = CCCCCOc1ccc(-c2cc(-c3ccc(C(=O)*)cc3)no2)cc1; Gln(3R-OH) = NC(=O)C[C@@H](O)[C@H](N)C(=O)O; Hyp = O=C(O)[C@@H]1C[C@@H](O)CN1

What was measured:
Population PK model = type: in vivo, human infants; conditions: 2-compartment population PK model, 64 infants
In short: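 The dataset was 287 HPLC-measured plasma concentrations from 64 infants aged 3–119 days in 4 pediatric trials, at doses of 0.75–10 mg/kg. A 2-compartment model was fitted in Pmetrics, with infusion into the central compartment and observations weighted by inverse assay variance. Clearance was allometrically scaled. Clearance and volume were normalized to the 1.8 kg mean weight. Kcp and Kpc are central↔peripheral transfer rates. Fit was assessed from observed versus predicted values, r2, bias and imprecision.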

Candida = experiment: MIC values of isolates from infants with invasive candidiasis; type: cell-based
[1] = test system: hematogenous Candida meningoencephalitis; conditions: rabbit model of hematogenous Candida meningoencephalitis; cited from earlier work

In the case of `CCCCCOc1ccc(-c2cc(-c3ccc(C(=O)N[C@H]4C[C@@H](O)[C@@H](O)NC(=O)[C@@H]5[C@@H](O)[C@@H](C)CN5C(=O)[C@H]([C@H](O)CC(N)=O)NC(=O)[C@H]([C@H](O)[C@@H](O)c5ccc(O)c(OS(=O)(=O)O)c5)NC(=O)[C@@H]5C[C@@H](O)CN5C(=O)[C@H]([C@@H](C)O)NC4=O)cc3)no2)cc1` [micafungin] (X1-[Orn(4R-OH,5R-OH)]T[Hyp][hTyr(3S-OH,4S-OH,3'-OSO3H)][Gln(3R-OH)][Pro(3S-OH,4S-Me)]; lactam 1-C), the “Vstd (volume in the central compartment), median” value (Population PK model; normalized to 1.8 kg, median) is reported as 0.43 L/1.8 kg, the “Kcp (rate of drug moving from the central to the peripheral compartment), mean” value (Population PK model; mean (range)) is reported as 1.74 (0.035–5.966) h^–1 and the “Kpc (rate of drug moving from the peripheral to the central compartment), mean” value (Population PK model; mean (range)) is reported as 1.92 (0.090–5.970) h^–1. For the same molecule, the “Kcp, median” value (Population PK model; median) was 0.99 h^–1, the “Kpc, median” value (Population PK model; median) was 2.00 h^–1 and the MIC90 (Candida; isolates of infants in the 2 mg/kg study (n = 17)) was 1 µg/mL (≈ 0.787 µM). The MIC90 (Candida; isolates of infants in the 10 mg/kg study (n = 12)) was 2 µg/mL (≈ 1.57 µM), the “AUC:MIC ratio PD target for near-maximal effect” value [1] was 1332 and the “CNS PD target AUC for near-maximal effect” value [1] was “approximately 166.5 mg·h/L”.
